Test results taken from ChEMBL document CHEMBL3997766, “Synthesis and pre-clinical studies of new amino-acid ester thiazolide prodrugs” (Eur J Med Chem, 2017).

Columns and labels:
Plasma [1] = experiment: Elimination half life in Sprague-Dawley rat assessed as tizoxanide level in plasma at 10 to 75 mg/kg administered via oral gavage qd for 28 consecutive days; type: ADME, organism-based; conditions: in vivo
How it was run: (§1)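 In a sub-acute study, Sprague-Dawley rats were dosed once daily for 28 consecutive days at 10, 30 or 75 mg/kg, given as a yellow suspension. There were four groups of up to 30 rats each (15M/15F) to assess systemic exposure.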

Plasma [2] = experiment: Drug level in Sprague-Dawley rat plasma treated with RM-5061 at 10 to 75 mg/kg administered via oral gavage qd for 28 consecutive days; type: ADME, organism-based; conditions: in vivo; how it was run: as §1
Rattus norvegicus [3] = experiment: Drug level in Sprague-Dawley rat treated with Nitazoxanide at 6 mg/kg, iv measured at 0.7 to 2.1 hrs post dose; type: ADME, organism-based; conditions: in vivo
Canis familiaris = experiment: Drug level in Beagle dog plasma treated with RM-5061 up to 25 mg/kg administered orally as gelatin capsule once daily for 28 days measured on day 1 and 29; type: ADME, organism-based, Canis lupus familiaris; conditions: in vivo, po, 672 h
How it was run: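 Beagle dogs received the drug orally in a single gelatin capsule at 5, 15 or 25 mg/kg once daily for 28 consecutive days in a sub-acute toxicity study assessing systemic exposure.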

Plasma [4] = experiment: Elimination half life in Sprague-Dawley rat assessed as tizoxanide-glucuronide level in plasma at 10 to 75 mg/kg administered via oral gavage qd for 28 consecutive days; type: ADME, organism-based; conditions: in vivo; how it was run: as §1
[5] = Prodrug activation at room temperature after 3 weeks assessed as tizoxanide formation by NMR method
Rattus norvegicus [6] = experiment: Drug level in Sprague-Dawley rat treated with RM5038 at 6.4 mg/kg, iv measured at 0.25 to 1 hrs post dose; type: ADME, organism-based; conditions: in vivo
Rattus norvegicus [7] = experiment: Drug level in Sprague-Dawley rat treated with RM5064 at 6.4 mg/kg, iv measured at 0.25 to 1 hrs post dose; type: ADME, organism-based; conditions: in vivo

O=C(Nc1ncc([N+](=O)[O-])s1)c1ccccc1O [TIZOXANIDE]
beta t1/2 (Plasma [1]): 0.7 to 3.7 h
Drug metabolism (Plasma [2]): Metabolite_Detected
Drug metabolism (Rattus norvegicus [3]): Metabolite_Detected
Drug metabolism (Canis familiaris): Metabolite_Detected

O=C(Nc1ncc([N+](=O)[O-])s1)c1ccccc1O[C@@H]1O[C@H](C(=O)O)[C@@H](O)[C@H](O)[C@H]1O
beta t1/2 (Plasma [4]): 1.5 to 11 h
Drug metabolism (Plasma [2]): Metabolite_Detected
Drug metabolism (Canis familiaris): Metabolite_Detected

CC(C)[C@H](N)C(=O)Oc1ccccc1C(=O)Nc1ncc([N+](=O)[O-])s1
Drug metabolism [5]: 20%

O=C(Nc1ncc(Cl)s1)c1ccccc1O
Drug metabolism (Rattus norvegicus [6]): Metabolite_Detected
Drug metabolism (Rattus norvegicus [7]): Metabolite_Detected
